Data from ChEMBL document CHEMBL1649469, “Pharmacokinetics of nikkomycin Z after single rising oral doses” (Antimicrob Agents Chemother, 2009).

Legend:
[1] = Tmax in healthy human at […], po administered as single dose measured after 72 hrs by HPLC method; assay type: ADME, organism-based; design: route oral; settings: in vivo
Method in brief: (§1)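 Healthy fasting male volunteers, two groups of six, each given two of three single oral capsule doses plus a random placebo, with a 2-week washout. About 12 blood samples were taken over 24 h, then at 48 and 72 h. Plasma was assayed by validated HPLC-UV (LLOQ 48 ng/ml). Noncompartmental analysis: Cmax/Tmax observed, AUC0-t* by linear trapezoid, λz from the terminal log-linear phase, AUC0-∞ = AUC0-t* + C*/λz.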

Homo sapiens [2] = test: Hepatotoxicity in healthy human assessed as elevated bilirubin level at 1000 […], po administered as single dose after 72 hrs; assay type: toxicity, organism-based; design: route oral; settings: in vivo
[3] = AUC (0 to infinity) in healthy human at 1750 mg, po administered as single dose measured after 72 hrs by HPLC method; settings: plasma
[4] = Cmax in healthy human at 500 mg, po administered as single dose measured after 72 hrs by HPLC method; settings: in vivo
[5] = Cmax in healthy human at 1500 mg, po administered as single dose measured after 72 hrs by HPLC method; settings: in vivo
Homo sapiens [6] = test: Hepatotoxicity in healthy human assessed as elevated bilirubin level at 1000 […], po administered as single dose after 7 days post dosing; assay type: toxicity, organism-based; design: route oral; settings: in vivo, 168 h
[7] = Tmax in healthy human at 1000 […], po administered as single dose measured after 72 hrs by HPLC method; assay type: ADME, organism-based; design: route oral; settings: in vivo; method in brief: as §1
[8] = Tmax in healthy human at 500 […], po administered as single dose measured after 72 hrs by HPLC method; assay type: ADME, organism-based; design: route oral; settings: in vivo; method in brief: as §1
[9] = Relative bioavailability based on AUC (0 to infinity) in healthy human at 1500 […], po administered as single dose by HPLC method; assay type: ADME, organism-based; settings: in vivo
Method in brief: (§2)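 Relative bioavailability is AUC0-∞ at the test dose relative to the group's reference dose: 250 mg for group 1 (1,000 and 1,750 mg), 500 mg for group 2 (1,500 and 2,000 mg). Same volunteers, single oral doses, plasma sampling to 72 h and HPLC-UV assay as above.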

[10] = AUC (0 to t) in healthy human at 2000 […], po administered as single dose measured after 72 hrs by HPLC method; assay type: ADME, organism-based; design: time < 72 hr, route oral; settings: plasma; method in brief: as §1
Homo sapiens [11] = test: Absorption time lag in healthy human at 250 to 2000 […], po administered as single dose by HPLC method; assay type: ADME, organism-based; design: route oral; settings: in vivo
Method in brief: (§3)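 Population PK model: one compartment, first-order absorption with lag time, first-order elimination, fitted to plasma HPLC concentrations from single oral doses of 250–2,000 mg in healthy fasting men. F for 250–500 mg was fixed at 1, and doses of 1,500–2,000 mg were assumed to share one F. Posterior predictive check used.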

[12] = AUC (0 to t) in healthy human at 250 mg, po administered as single dose measured after 72 hrs by HPLC method; settings: plasma
[13] = AUC (0 to t) in healthy human at 1500 […], po administered as single dose measured after 72 hrs by HPLC method; assay type: ADME, organism-based; design: time < 72 hr, route oral; settings: plasma; method in brief: as §1
[14] = Tmax in healthy human at 2000 mg, po administered as single dose measured after 72 hrs by HPLC method; settings: in vivo
[15] = AUC (0 to infinity) in healthy human at 2000 mg, po administered as single dose measured after 72 hrs by HPLC method; settings: plasma
[16] = Oral clearance in healthy human at 250 to 2000 […] administered as single dose by HPLC method; assay type: ADME, organism-based; settings: in vivo; method in brief: as §3
[17] = AUC (0 to t) in healthy human at 500 mg, po administered as single dose measured after 72 hrs by HPLC method; settings: plasma
Homo sapiens [18] = test: Hepatotoxicity in healthy human assessed as elevated aspartate transaminase level at 1000 […], po administered as single dose after 72 hrs; assay type: toxicity, organism-based; design: route oral; settings: in vivo
[19] = Relative bioavailability based on AUC (0 to infinity) in healthy human at 2000 […], po administered as single dose by HPLC method; assay type: ADME, organism-based; settings: in vivo; method in brief: as §2
[20] = First-order absorption rate constant in healthy human at 250 to 2000 mg, po administered as single dose by HPLC method; settings: in vivo
[21] = Terminal half life in healthy human at 2000 mg, po administered as single dose measured after 72 hrs by HPLC method; settings: in vivo, read-out: beta t1/2 (converted)
[22] = AUC (0 to infinity) in healthy human at […], po administered as single dose measured after 72 hrs by HPLC method; assay type: ADME, organism-based; design: time infinity, route oral; settings: plasma; method in brief: as §1
[23] = Relative bioavailability based on AUC (0 to infinity) in healthy human at 1750 […], po administered as single dose by HPLC method; assay type: ADME, organism-based; settings: in vivo; method in brief: as §2
[24] = Terminal half life in healthy human at 1500 mg, po administered as single dose measured after 72 hrs by HPLC method; settings: in vivo, read-out: beta t1/2 (converted)
[25] = AUC (0 to t) in healthy human at 1000 mg, po administered as single dose measured after 72 hrs by HPLC method; settings: plasma
[26] = Terminal half life in healthy human at 500 mg, po administered as single dose measured after 72 hrs by HPLC method; settings: in vivo, read-out: beta t1/2 (converted)
Homo sapiens [27] = test: Hepatotoxicity in healthy human assessed as elevated aspartate transaminase level at 1000 […], po administered as single dose after 48 hrs; assay type: toxicity, organism-based; design: route oral; settings: in vivo
Homo sapiens [28] = test: Toxicity in healthy human assessed as occurrence of dizziness at […], po administered as single dose; assay type: organism-based; design: route oral; settings: in vivo
[29] = Cmax in healthy human at 250 mg, po administered as single dose measured after 72 hrs by HPLC method; settings: in vivo
[30] = Cmax in healthy human at 1000 mg, po administered as single dose measured after 72 hrs by HPLC method; settings: in vivo
[31] = AUC (0 to infinity) in healthy human at 1000 mg, po administered as single dose measured after 72 hrs by HPLC method; settings: plasma
Homo sapiens [32] = test: Toxicity in healthy human assessed as occurrence of headache at […], po administered as single dose; assay type: organism-based; design: route oral; settings: in vivo
[33] = Cmax in healthy human at 1750 mg, po administered as single dose measured after 72 hrs by HPLC method; settings: in vivo
[34] = Tmax in healthy human at 1750 mg, po administered as single dose measured after 72 hrs by HPLC method; settings: in vivo
[35] = AUC (0 to infinity) in healthy human at 500 […], po administered as single dose measured after 72 hrs by HPLC method; assay type: ADME, organism-based; design: time infinity, route oral; settings: plasma; method in brief: as §1
Homo sapiens [36] = test: Hepatotoxicity in healthy human assessed as elevated alkaline phosphatase level at 1000 […], po administered as single dose after 72 hrs; assay type: toxicity, organism-based; design: route oral; settings: in vivo
[37] = Relative bioavailability in healthy human at 1000 […], po administered as single dose by HPLC method; assay type: ADME, organism-based; settings: in vivo; method in brief: as §3
[38] = Tmax in healthy human at 1500 […], po administered as single dose measured after 72 hrs by HPLC method; assay type: ADME, organism-based; design: route oral; settings: in vivo; method in brief: as §1
Homo sapiens [39] = test: Hepatotoxicity in healthy human assessed as elevated bilirubin level at 1000 […], po administered as single dose after 48 hrs; assay type: toxicity, organism-based; design: route oral; settings: in vivo
[40] = AUC (0 to t) in healthy human at 1750 […], po administered as single dose measured after 72 hrs by HPLC method; assay type: ADME, organism-based; design: time < 72 hr, route oral; settings: plasma; method in brief: as §1
[41] = Terminal half life in healthy human at 1000 mg, po administered as single dose measured after 72 hrs by HPLC method; settings: in vivo, read-out: beta t1/2 (converted)
[42] = Terminal half life in healthy human at 250 mg, po administered as single dose measured after 72 hrs by HPLC method; settings: in vivo, read-out: beta t1/2 (converted)
Homo sapiens [43] = test: Volume of distribution in healthy human at 250 to 2000 […], po administered as single dose by HPLC method; assay type: ADME, organism-based; design: route oral; settings: in vivo; method in brief: as §3
[44] = Relative bioavailability in healthy human at 1500 to 2000 […], po administered as single dose by HPLC method; assay type: ADME, organism-based; settings: in vivo; method in brief: as §3
[45] = Cmax in healthy human at 2000 […], po administered as single dose measured after 72 hrs by HPLC method; assay type: ADME, organism-based; design: route oral; settings: in vivo; method in brief: as §1
[46] = Terminal half life in healthy human at 1750 mg, po administered as single dose measured after 72 hrs by HPLC method; settings: in vivo, read-out: beta t1/2 (converted)
[47] = AUC (0 to infinity) in healthy human at 1500 mg, po administered as single dose measured after 72 hrs by HPLC method; settings: plasma
Homo sapiens [48] = test: Hepatotoxicity in healthy human assessed as elevated alkaline phosphatase level at 1000 […], po administered as single dose after 48 hrs; assay type: toxicity, organism-based; design: route oral; settings: in vivo

SMILES: C[C@@H]([C@H](N)C(=O)N[C@H](C(=O)O)[C@H]1O[C@@H](n2ccc(=O)[nH]c2=O)[C@H](O)[C@@H]1O)[C@H](O)c1ccc(O)cn1 [NIKKOMYCIN]
- Tmax [1]: 2 h
- Activity (Homo sapiens [2]): Toxic
- AUC(0-inf) [3]: 37900 ng·h/mL
- Cmax [4]: 3990 ng/mL
- Cmax [5]: 4850 ng/mL
- Activity (Homo sapiens [6]): Non-toxic
- Tmax [7]: 4 h
- Tmax [8]: 3 h
- bioavailability [9]: 41%
- AUC(0-t) at 72 h [10]: 40200 ng·h/mL
- Tlag (Homo sapiens [11]): 0.695 h
- AUC(0-t) at 72 h [12]: 11300 ng·h/mL
- AUC(0-t) at 72 h [13]: 30300 ng·h/mL
- Tmax [14]: 4 h
- AUC(0-inf) [15]: 40700 ng·h/mL
- CL/F [16]: 367 mL/min
- AUC(0-t) at 72 h [17]: 24300 ng·h/mL
- Activity (Homo sapiens [18]): Toxic
- bioavailability [19]: 41%
- Ka [20]: 0.000113 s⁻¹
- half-life [21]: 125 min
- AUC(0-inf) [22]: 11600 ng·h/mL
- bioavailability [23]: 47%
- half-life [24]: 133 min
- AUC(0-t) at 72 h [25]: 32100 ng·h/mL
- half-life [26]: 133 min
- Activity (Homo sapiens [27]): Non-toxic
- Activity (Homo sapiens [28]): Toxic
- Cmax [29]: 2210 ng/mL
- Cmax [30]: 5140 ng/mL
- AUC(0-inf) [31]: 32500 ng·h/mL
- Activity (Homo sapiens [32]): Toxic
- Cmax [33]: 6440 ng/mL
- Tmax [34]: 4 h
- AUC(0-inf) [35]: 24600 ng·h/mL
- Activity (Homo sapiens [36]): Toxic
- bioavailability [37]: 61.6%
- Tmax [38]: 2 h
- Activity (Homo sapiens [39]): Non-toxic
- AUC(0-t) at 72 h [40]: 37400 ng·h/mL
- half-life [41]: 124 min
- half-life [42]: 152 min
- Vd (Homo sapiens [43]): 41.5 L
- bioavailability [44]: 43.9%
- Cmax [45]: 6420 ng/mL
- half-life [46]: 127 min
- AUC(0-inf) [47]: 30600 ng·h/mL
- Activity (Homo sapiens [48]): Non-toxic
